SMILES strings stand for the structures. Calls of active or inactive are those of the source.

By GI50 is commonly meant the concentration giving 50% growth inhibition. Low readings indicate greater sensitivity of the cells, high ones lower sensitivity of the cells. Broadly, the IC50 is the concentration needed to halve the response being measured. The inhibition is the change of the read-out against control, counted positive when it falls.

The test system of one assay is CAKI-1. The experiment in a line: Growth inhibition of human Caki1 cells after 48 hrs by sulforhodamine B assay. The assay is classed as functional. The conditions noted are these: CAKI-1, 48 h. The procedure, abridged:
(§1)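 NCI SRB assay with five drug concentrations, top concentration 100 μM, 48 h exposure at 37 °C in RPMI 1640/5% FBS. GI50 is the concentration giving [(Ti−Tz)/(C−Tz)]×100 = 50. Values are means of two independent runs on different dates, each run in duplicate.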

Assay [1] has as its target T1, Insulin receptor (Homo sapiens, UniProt P06213). The experiment in a line: Inhibition of INSR assessed as [33Pi] incorporation by microplate scintillation counting in presence of 1 uM ATP. The procedure, abridged:
(§2)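 Substrates: Poly(Glu,Tyr)4:1 for VEGFR2; Poly(Glu,Tyr) or Poly(Ala,Glu,Lys,Tyr) for INS-R; RBER-CHKtide or casein for PLK1. Incubated 30 °C, 80 min, stopped with 2% H3PO4. Singlicate; activity referenced to no-enzyme and no-inhibitor controls.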

A further assay has as its system IGROV-1. The experiment in a line: Growth inhibition of human IGROV1 cells after 48 hrs by sulforhodamine B assay. The assay is classed as functional. The conditions noted are these: IGROV-1, 48 h. The procedure, abridged: as §1
For orientation: The SRB assay estimates cell density from bound dye.

Assay [2] concerns the target T2, Serine/threonine-protein kinase PLK1 (Homo sapiens, UniProt P53350). The experiment in a line: Inhibition of PLK1 assessed as [33Pi] incorporation by microplate scintillation counting in presence of 1 uM ATP.
For assay [3], the target named is T3, Vascular endothelial growth factor receptor 2 (Homo sapiens, UniProt P35968). The experiment in a line: Inhibition of VEGFR2 assessed as [33Pi] incorporation by microplate scintillation counting in presence of 1 uM ATP. The procedure, abridged:
as §2

A further assay deals with NCI60. The experiment in a line: Antiproliferative activity against human NCI60 cells at 10 uM after 48 hrs by sulforhodamine B assay. The assay is classed as functional, cell-based. The procedure, abridged:
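NCI 60-cell-line prescreen with compound given once at 10 μM. Cells grown in RPMI 1640 with 5% FBS and 2 mM L-glutamine, plated 24 h before dosing, then exposed 48 h at 37 °C. Fixed with cold TCA, stained with SRB, absorbance read at 515 nm, and percent growth taken relative to time-zero and control wells.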

Assay [4] addresses T3, Vascular endothelial growth factor receptor 2. The experiment in a line: Inhibition of VEGFR2 in HUE cells assessed as inhibition of VEGF-induced autophosphorylation treated for 90 mins before VEGF challenge by ELISA. The assay is classed as cell-based. In general terms: An ELISA detects its analyte on a solid surface through an enzyme-linked reagent.
Another assay deals with UACC-257. The experiment in a line: Growth inhibition of human UACC257 cells after 48 hrs by sulforhodamine B assay. The settings on record: UACC-257, 48 h. The assay is classed as functional. The procedure, abridged:
as §1

Another assay deals with HUVEC. The experiment in a line: Inhibition of angiogenesis in HUVEC assessed as inhibition of VEGF-induced sprout growth from cellular spheroids after 24 hrs. The assay is classed as functional, cell-based. The settings on record: Homo sapiens. The procedure, abridged:
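Spheroids of 500 primary HUVEC formed overnight in hanging drops, then embedded in collagen gel. Compound added with VEGF-A at 25 ng/mL final, incubated 37 °C for 24 h, then fixed in 4% paraformaldehyde. Cumulative sprout length measured by image analysis; the mean of 10 random spheroids counts as one data point. IC50 from curve fitting.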

The target in assay [5] is T3, Vascular endothelial growth factor receptor 2. The conditions noted are these: HUE, 10 uM.
The target of assay [6] is T1, Insulin receptor. The experiment in a line: Inhibition of INSR assessed as [33Pi] incorporation at 10 uM by microplate scintillation counting in presence of 1 uM ATP. The procedure, abridged:
as §2

Assay [7] addresses T2, Serine/threonine-protein kinase PLK1. The experiment in a line: Inhibition of PLK1 assessed as [33Pi] incorporation at 10 uM by microplate scintillation counting in presence of 1 uM ATP. The procedure, abridged:
as §2

Assay [8] deals with T3, Vascular endothelial growth factor receptor 2. The experiment in a line: Inhibition of VEGFR2 assessed as [33Pi] incorporation at 10 uM by microplate scintillation counting in presence of 1 uM ATP. The procedure, abridged: as §2

T2 sequence (P53350 whole entry): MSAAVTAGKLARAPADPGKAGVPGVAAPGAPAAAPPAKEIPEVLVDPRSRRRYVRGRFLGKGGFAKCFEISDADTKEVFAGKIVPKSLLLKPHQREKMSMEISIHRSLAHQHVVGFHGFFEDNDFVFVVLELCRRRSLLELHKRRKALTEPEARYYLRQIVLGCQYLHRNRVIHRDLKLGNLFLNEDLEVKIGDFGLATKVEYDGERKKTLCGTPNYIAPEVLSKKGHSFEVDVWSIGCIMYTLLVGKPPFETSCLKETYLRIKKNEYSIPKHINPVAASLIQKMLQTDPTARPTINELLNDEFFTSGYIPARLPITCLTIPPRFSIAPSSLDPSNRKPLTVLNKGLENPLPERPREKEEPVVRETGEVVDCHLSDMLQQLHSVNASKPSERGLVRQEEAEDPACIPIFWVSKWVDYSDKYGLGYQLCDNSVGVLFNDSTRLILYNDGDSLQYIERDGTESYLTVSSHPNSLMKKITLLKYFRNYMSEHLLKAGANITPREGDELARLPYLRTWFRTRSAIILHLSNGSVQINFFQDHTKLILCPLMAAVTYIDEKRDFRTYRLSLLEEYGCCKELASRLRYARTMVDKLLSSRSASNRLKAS
T3 sequence (P35968 whole entry): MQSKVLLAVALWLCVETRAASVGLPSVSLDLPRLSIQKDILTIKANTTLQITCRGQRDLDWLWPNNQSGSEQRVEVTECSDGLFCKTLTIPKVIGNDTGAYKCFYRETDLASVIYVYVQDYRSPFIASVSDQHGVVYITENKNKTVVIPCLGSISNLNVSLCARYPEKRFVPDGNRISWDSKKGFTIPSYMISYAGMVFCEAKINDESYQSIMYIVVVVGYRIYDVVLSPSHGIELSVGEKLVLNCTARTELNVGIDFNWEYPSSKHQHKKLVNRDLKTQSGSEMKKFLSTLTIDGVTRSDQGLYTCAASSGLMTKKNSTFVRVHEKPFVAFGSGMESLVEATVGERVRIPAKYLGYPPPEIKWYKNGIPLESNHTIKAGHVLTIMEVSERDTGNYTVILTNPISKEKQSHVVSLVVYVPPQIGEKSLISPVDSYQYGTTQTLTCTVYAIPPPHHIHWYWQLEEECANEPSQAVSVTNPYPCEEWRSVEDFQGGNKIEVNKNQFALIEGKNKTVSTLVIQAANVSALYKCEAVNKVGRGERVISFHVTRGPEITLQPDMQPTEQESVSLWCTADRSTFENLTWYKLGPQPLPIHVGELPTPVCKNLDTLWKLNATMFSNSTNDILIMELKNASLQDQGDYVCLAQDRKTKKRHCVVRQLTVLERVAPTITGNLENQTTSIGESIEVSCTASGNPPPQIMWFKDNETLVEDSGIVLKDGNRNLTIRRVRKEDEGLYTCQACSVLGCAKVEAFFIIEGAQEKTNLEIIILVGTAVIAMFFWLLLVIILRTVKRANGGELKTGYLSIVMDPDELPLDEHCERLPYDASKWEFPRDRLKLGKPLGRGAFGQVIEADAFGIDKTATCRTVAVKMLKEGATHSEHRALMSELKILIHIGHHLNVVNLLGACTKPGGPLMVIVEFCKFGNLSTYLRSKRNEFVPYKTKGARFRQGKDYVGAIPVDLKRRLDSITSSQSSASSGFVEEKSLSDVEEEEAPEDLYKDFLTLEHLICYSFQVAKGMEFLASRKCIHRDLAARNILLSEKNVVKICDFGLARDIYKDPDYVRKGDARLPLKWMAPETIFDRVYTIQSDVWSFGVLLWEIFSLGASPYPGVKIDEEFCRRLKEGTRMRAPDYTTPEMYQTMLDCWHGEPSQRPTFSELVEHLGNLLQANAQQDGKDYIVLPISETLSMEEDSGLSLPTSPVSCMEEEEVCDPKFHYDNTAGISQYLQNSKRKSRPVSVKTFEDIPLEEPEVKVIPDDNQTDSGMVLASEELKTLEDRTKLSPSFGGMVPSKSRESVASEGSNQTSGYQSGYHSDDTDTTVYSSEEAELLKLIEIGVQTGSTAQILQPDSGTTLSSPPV
T1 sequence (P06213 28-758 limits assumed): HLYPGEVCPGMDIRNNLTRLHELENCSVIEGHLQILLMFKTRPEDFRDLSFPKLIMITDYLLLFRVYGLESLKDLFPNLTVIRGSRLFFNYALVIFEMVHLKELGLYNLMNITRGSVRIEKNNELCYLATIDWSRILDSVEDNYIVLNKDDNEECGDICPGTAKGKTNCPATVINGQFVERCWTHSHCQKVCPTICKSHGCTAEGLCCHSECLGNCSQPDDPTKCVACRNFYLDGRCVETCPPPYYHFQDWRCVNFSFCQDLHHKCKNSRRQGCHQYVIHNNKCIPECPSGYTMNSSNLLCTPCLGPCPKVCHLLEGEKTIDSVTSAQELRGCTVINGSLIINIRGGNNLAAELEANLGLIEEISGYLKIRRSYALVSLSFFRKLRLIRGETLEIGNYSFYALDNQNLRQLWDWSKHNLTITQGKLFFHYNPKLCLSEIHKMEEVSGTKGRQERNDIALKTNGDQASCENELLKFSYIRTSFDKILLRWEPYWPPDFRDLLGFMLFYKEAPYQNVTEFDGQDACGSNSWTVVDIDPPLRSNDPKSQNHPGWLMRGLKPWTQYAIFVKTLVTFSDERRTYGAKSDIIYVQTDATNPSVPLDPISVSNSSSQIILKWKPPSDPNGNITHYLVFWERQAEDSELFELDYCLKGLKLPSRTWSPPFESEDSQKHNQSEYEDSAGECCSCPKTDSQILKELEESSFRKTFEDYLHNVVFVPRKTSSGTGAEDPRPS
T1 sequence (P06213 763-1382 limits assumed): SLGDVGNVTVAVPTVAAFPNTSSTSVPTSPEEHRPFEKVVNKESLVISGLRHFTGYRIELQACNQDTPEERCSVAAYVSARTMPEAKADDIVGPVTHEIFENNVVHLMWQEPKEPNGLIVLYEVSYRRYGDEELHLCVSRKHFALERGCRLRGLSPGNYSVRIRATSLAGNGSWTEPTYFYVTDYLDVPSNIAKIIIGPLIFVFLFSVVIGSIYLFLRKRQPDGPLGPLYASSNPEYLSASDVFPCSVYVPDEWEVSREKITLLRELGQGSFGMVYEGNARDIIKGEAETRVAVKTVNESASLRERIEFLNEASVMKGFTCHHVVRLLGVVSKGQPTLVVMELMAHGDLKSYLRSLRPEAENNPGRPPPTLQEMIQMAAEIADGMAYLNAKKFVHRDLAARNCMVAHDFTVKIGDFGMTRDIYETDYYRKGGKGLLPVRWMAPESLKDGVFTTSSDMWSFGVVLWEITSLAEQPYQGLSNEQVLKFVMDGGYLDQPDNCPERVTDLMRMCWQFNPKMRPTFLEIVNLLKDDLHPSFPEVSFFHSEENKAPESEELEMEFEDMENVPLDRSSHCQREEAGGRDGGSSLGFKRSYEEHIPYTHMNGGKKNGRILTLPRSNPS

For the molecule `CCOc1ccc(Nc2ncc3c(n2)-c2cnccc2NC(=O)C3)cc1`, the GI50 with CAKI-1 was 0.16 µM; in the assay with IGROV-1, 0.4 µM; with UACC-257, greater than 100 µM. Also, the IC50 on Insulin receptor [1] is greater than 100 µM; in assay [2] it was 1.7 µM; in [3], 0.099 µM; in assay [4], 18.6 µM. For the same molecule, in the assay with NCI60, the outcome was Active.
Turning to `COc1ccc(Nc2ncc3c(n2)-c2ccccc2NC(=O)C3)cc1`, the GI50 came out at 0.51 µM with CAKI-1, 0.41 µM in the assay on IGROV-1 and 61 µM in the assay on UACC-257. Moreover, the IC50 came out at 99 µM on Insulin receptor [1], 47 µM in assay [2] and 0.095 µM in assay [3]. For the same molecule, the outcome in the assay with NCI60 was Active.
Regarding `COc1ccc2c(c1)NC(=O)Cc1cnc(Nc3ccc(O)c(Cl)c3)nc1-2`, the concentration for half-maximal inhibition (IC50) on Insulin receptor [1] is greater than 100 µM; in the assay with HUVEC, 1.2 µM; in assay [2] it was 0.36 µM; in assay [3], 0.011 µM; in assay [4] it was 0.43 µM. Moreover, in the assay on NCI60, the outcome was Active.
With `COc1ccc(Nc2ncc3c(n2)-c2ccccc2NC(=O)C3)cc1O`, the GI50 in the assay with CAKI-1 was 0.15 µM; with IGROV-1, 0.25 µM; in the assay on UACC-257 it was 19 µM. Besides, the IC50 on Insulin receptor [1] was found to be 24 µM; in assay [2], 5.7 µM; in assay [3], 0.073 µM; in assay [4] it was 2.4 µM. Further, the result in the assay on NCI60 was Active.
As to `O=C1Cc2cnc(Nc3ccc(O)cc3)nc2-c2ccccc2N1`, the GI50 was 2.6 µM with CAKI-1, 3 µM in the assay on IGROV-1 and greater than 100 µM in the assay on UACC-257. Further, the IC50 on Insulin receptor [1] was greater than 100 µM; in assay [2], greater than 100 µM; in assay [3] it was 0.08 µM. The result in the assay with NCI60 was Active.
Turning to `CCOc1ccc(Nc2ncc3c(n2)-c2ccccc2NC(=O)C3)cc1`, the results for the GI50 with CAKI-1, with IGROV-1 and with UACC-257 were 0.75 µM, 0.38 µM and 27 µM, respectively. Besides, the IC50 at Insulin receptor [1] is greater than 100 µM; in [2] it was greater than 100 µM; in [3], 0.13 µM. Moreover, in the assay with NCI60, the result was Active.
In the case of `CCOc1ccc(Nc2ncc3c(n2)-c2ccc(OC)cc2NC(=O)C3)cc1`, the GI50 was 0.39 µM with CAKI-1, 0.23 µM with IGROV-1 and 55 µM in the assay on UACC-257. Further, the IC50 at Insulin receptor [1] was greater than 100 µM; with HUVEC, 1.1 µM; in [2] it was 7.3 µM; in assay [3], 0.052 µM; in [4], 0.29 µM. Moreover, the result with NCI60 was Active.
Take `O=C1Cc2cnc(Nc3ccc(O)c(Cl)c3)nc2-c2cnccc2N1`: the figures for the IC50 (on Insulin receptor [1]; in assay [2]; in assay [3]) were greater than 100 µM, 1.4 µM and 0.087 µM, respectively. Also, in [5], the inhibition result was “inactive”. Also, the result in the assay on NCI60 was Active.
As for `O=C1Cc2cnc(Nc3ccc(O)c(Cl)c3)nc2-c2ccccc2N1`, the GI50 with CAKI-1 was found to be 4.7 µM; with UACC-257 it was 39 µM. The IC50 on Insulin receptor [1] came to 84 µM; in [2], 9.3 µM; in assay [3] it was 0.035 µM; in assay [4] it was 9.6 µM. In addition, the result in the assay on NCI60 was Active.
On to `O=C1Cc2cnc3ncnn3c2-c2ccccc2N1`, for which the inhibition (on Insulin receptor [6]; in assay [7]; in [8]) was less than 30% throughout. For the same molecule, in the assay on NCI60, the result was Active.

For the origin of these results see ChEMBL document CHEMBL1157616, “Identification of 2-anilino-9-methoxy-5,7-dihydro-6H-pyrimido[5,4-d][1]benzazepin-6-ones as dual PLK1/VEGF-R2 kinase inhibitor chemotypes by structure-based lead generation” (J Med Chem, 2010).
